Laboratory results as given in ChEMBL document CHEMBL1139390, “Synthesis and biological studies of different duocarmycin based glycosidic prodrugs for their use in the antibody-directed enzyme prodrug therapy” (J Med Chem, 2009).

Columns and labels:
A549 [1] = experiment: Cytotoxicity against human A549 cells after 24 hrs by HTCFA; format: functional, cell-based; settings: A549, 24 h
Outline: (§1)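 Clonogenic (HTCFA) assay on adherent A549 cells seeded in triplicate at 10^2–10^5 cells per well; after 24 h, medium replaced by serum-free UltraCulture and cells exposed 24 h to 6–8 concentrations from fresh DMSO solutions (final DMSO 1%).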

A549 [2] = experiment: Cytotoxicity against human A549 cells after 24 hrs in presence of cleaving enzyme by HTCFA; format: functional, cell-based; settings: A549, 24 h; outline: as §1
A549 [3] = experiment: Ratio of IC50 for human A549 cells to IC50 for human A549 cells in presence of cleaving enzyme; format: functional
Outline: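 QIC50 is the IC50 of the prodrug alone divided by its IC50 with the cleaving glycosidase present. Both values come from the 24 h exposure A549 clonogenic assay with 9–10 days of outgrowth and methylene blue colony counts.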

[4] = Stability in ultraculture medium after 24 hrs by HPLC-MS; format: physicochemical; settings: read-out: Stability
Outline: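 Compound held in UltraCulture medium at 37 °C for 24 h. The fraction remaining was quantified by HPLC-MS peak area (AUC) on a C12 reversed-phase column.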

| Structure (SMILES) | IC50 (A549 [1]) | IC50 (A549 [2]) | Ratio IC50 (A549 [3]) | remaining at 24 h [4] |
| --- | --- | --- | --- | --- |
| C[C@H]1[C@@H]2CN(C(=O)c3cc4cc(OCCN(C)C)ccc4[nH]3)C3=CC(=O)c4ccccc4[C@@]312 | 0.75 nM | – | – | – |
| C[C@@H](Cl)[C@@H]1CN(C(=O)c2cc3cc(OCCN(C)C)ccc3[nH]2)c2cc(O[C@@H]3O[C@H](CO)[C@H](O)[C@H](O)[C@H]3O)c3ccccc3c21 | 3600 nM | 0.8 nM | 4800 | 27% |
| C[C@@H](Cl)[C@@H]1CN(C(=O)c2cc3cc(OCCN(C)C)ccc3[nH]2)c2cc(O)c3ccccc3c21 | 0.75 nM | – | – | – |
